Rows were chosen to be rich in hits. Some 2.4% of all compounds tested hit in one or more screens of this group.
HTRA1 inhibitor – inhibitors of human serine peptidase HTRA1. recombinant HTRA1, FP-rhodamine activity-based probe, fluorescence polarization. 340,000 tested, 0.5% active. AID 504803. inhibition, % at 5.96 µM. Q92743; in the data active = inhibition above about 36%;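 note: 0% = enzyme with DMSO and 100% = wells lacking enzyme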
JMJD2C inh – blocks human GASC-1 demethylase activity | Q9H3R0 | GST-JMJD2C(1-420) H3K9me3 demethylation, DELFIA europium | inhibition, % at 2.35 µM | 330,000 tested, 0.069% active;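 active = more than half of a compound's replicate wells show inhibition beyond 50%, single wells judged on their own value; inconclusive = some, but no more than half, of replicates pass 50% inhibition; inactive = no replicate passes 50% inhibition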;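 note: signal counts dimethyl H3K9 product captured on neutravidin plate; 0% = median of DMSO wells and 100% = 0.3 times that DMSO median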
PRMT1 inh – PRMT1 (human) inhibition, primary screen. Q99873. recombinant PRMT1, activity-based probe fluorescence polarization. inhibition, % at 2.79 µM. 370,000 tested, 1.3% active;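 active = inhibition above about 21% made by adding two undisclosed values, limit read from the data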
ABHD4 inh – ABHD4 (mouse) inhibition, primary FP screen. 370,000 tested, 0.54% active. AID 720543. inhibition, % at 8.92 µM. Q8VD66. purified mABHD4, FP-Rh probe fluorescence polarization;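 active = inhibition exceeding the mean over every tested compound plus 3 SD, cut at about 30% in these data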;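 note: 0% = plate median of compound wells and 100% = S159A mutant with DMSO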
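Assay system: mouse ABHD4 enzyme, wild type / Also added: fluorescent activity-based probe FP-Rh / Doses: single nominal dose of 8.92 µM, 0.89% DMSO final / Timing: 45 min compound pre-incubation plus 60 min probe step, 25 °C / Signal: FP readout, ex 525 nm / em 598 nm / Control set: S159A mutant/DMSO as 100%, compound-well median as 0%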
SIAE primary – inhibitors of human sialic acid acetylesterase SIAE; SIAE FP-Rh probe binding, fluorescence polarization; inhibition, % at 9.66 µM; 370,000 tested, 0.69% active; AID 1053197;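 active = inhibition above a cutoff: mean of compounds within the control limits plus 3 SD of those, cut at about 17% in these data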;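 note: 0% = plate median of compound wells and 100% = probe without SIAE protein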
Target sequence (Q9HAT2 whole entry, looked up): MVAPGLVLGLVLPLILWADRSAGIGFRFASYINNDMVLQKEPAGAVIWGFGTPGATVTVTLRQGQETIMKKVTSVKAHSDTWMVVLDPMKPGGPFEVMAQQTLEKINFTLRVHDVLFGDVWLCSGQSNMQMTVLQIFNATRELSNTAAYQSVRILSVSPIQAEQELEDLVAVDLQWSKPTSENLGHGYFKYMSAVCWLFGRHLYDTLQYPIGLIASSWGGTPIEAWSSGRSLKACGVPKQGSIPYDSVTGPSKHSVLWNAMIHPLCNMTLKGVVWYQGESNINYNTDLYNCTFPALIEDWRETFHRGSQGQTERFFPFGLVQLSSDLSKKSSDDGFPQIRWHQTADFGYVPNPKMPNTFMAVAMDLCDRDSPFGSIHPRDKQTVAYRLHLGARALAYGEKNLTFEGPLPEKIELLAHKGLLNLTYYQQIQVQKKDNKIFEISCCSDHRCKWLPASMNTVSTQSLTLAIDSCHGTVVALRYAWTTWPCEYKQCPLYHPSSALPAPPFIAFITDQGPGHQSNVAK
PRMT1 confirm – confirmation of human PRMT1 inhibitors | inhibition, % at 2.79 µM | 3,300 tested, 42% active | shares compounds with PRMT1 inh | recombinant His-PRMT1, activity-based probe fluorescence polarization;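 active = mean inhibition across replicates above the hit cutoff derived for the earlier primary screen, cut at about 22% in these data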
* hit, by the source's call; ? = inconclusive; nt = not tested or not shown.

SMILES	HTRA1 inhibitor	JMJD2C inh	PRMT1 inh	ABHD4 inh	SIAE primary	PRMT1 confirm
Cc1cc(C)cc(-n2c3nc4ccccc4nc3c3c(=O)n(Cc4ccco4)cnc32)c1	-26	14	52*	-18	-11	18
CCC1Oc2ccccc2N(CC(=O)N2CC(C)CC(C)C2)C1=O (stereo unspecified)	0	nt	-5	-3	-5	nt
CN(C)C(=O)c1cccc(-c2cnc3c(NC=O)cc(-c4ccccc4Cl)cn23)c1	nt	nt	4	-1	-8	nt
COC(=O)[C@]12C[C@H](CC(=O)N3CCN(C(=O)c4ccco4)CC3)C(=O)N(Cc3ccccc3)C1=C[C@H](COCc1ccccc1)O[C@@H]2C	nt	nt	2	3	-10	nt
CCNC(=O)C1(C)CCCN(C(=O)c2cc(C)n(C(C)(C)C)n2)C1 (stereo unspecified)	nt	nt	0	-8	-7	nt
COc1ccc(NC(=S)N2CCN(C)CC2)cc1	nt	-1	-2	-3	4	nt
O=C(CSC1=NCCS1)Nc1ccc(S(=O)(=O)N2CCCCCC2)cc1	-19	11	38*	-15	-33	52*
Nc1ccc2nc(-c3ccccc3)cnc2c1	19	-1	31*	13	-2	33*
COC(=O)CSc1ncnc2c1sc1nc(-c3ccco3)c3c(c12)CC(C)(C)OC3	nt	-10	nt	nt	nt	nt
Cc1ccccc1/[N+]([O-])=C/c1cccs1	7	-20	6	3	1	nt
CN(C)CCCN(C(=O)CCOc1ccccc1)c1nc2c(F)cccc2s1	1	0	31*	4	-1	4
CC[n+]1c(C)sc2c3ccsc3ccc21	-6	-3	38*	-9	-8	64*
COc1c(O)cccc1[C@@H](O)C1CCN(CCc2ccc(F)cc2)CC1	3	20	36*	8	-4	-2
CCc1cc(C(=O)Nc2ccc(OC)nc2)sc1C	-4	-1	26*	-4	-4	7
CCC(/C=C1\Oc2ccc(OC)cc2N1C)=C\c1sc2ccccc2[n+]1CCCS(=O)(=O)[O-]	-60	nt	49*	-83	-59	10
Nc1[nH]c(C(=O)c2ccccc2)c(-c2cccc3ccccc23)c1C(=O)c1ccc(Br)cc1	nt	nt	2	-6	8	nt
Cc1noc(C)c1S(=O)(=O)N(C)C[C@H]1Oc2ccc(NS(=O)(=O)c3cn(C)cn3)cc2C(=O)N([C@H](C)CO)C[C@@H]1C	0	6	-1	3	3	nt
CCCOc1ccc(-c2nc(=S)[nH][nH]2)cc1	4	-1	46*	1	-4	12
O=C(CSc1ccc(-c2ccco2)nn1)Nc1ccccc1	-3	-5	7	5	9	nt
CC1(C)Cc2c(c(N3CCOCC3)nc3sc(C(N)=O)c(N)c23)CO1	0	-1	37*	0	4	7
CC(=O)c1sc(NC(=O)c2ccccc2F)nc1-c1ccccc1	-8	11	3	-6	-7	nt
COc1ccc(CCN(Cc2cccs2)S(=O)(=O)c2ccc(C)c(C)c2)cc1OC	nt	nt	3	-7	-5	nt
O=C1C=CC(=Nc2cccc3c2C(=O)c2ccccc2-3)O1	-7	nt	nt	nt	nt	nt
CN1CCN(c2ccc(CNC(=O)C3Cc4c(-c5ccccc5)ccnc4O3)cc2)CC1 (stereo unspecified)	nt	nt	-3	0	-7	nt
CC(=O)NC1=NC(=O)/C(=C/c2cc(C)n(-c3ccc(NC(C)=O)cc3)c2C)S1	-1	1	32*	-1	-6	-9
CCN(CC)C(=S)SCC(=O)Nc1nc(=O)c2ccccc2s1	-5	1	44*	3	1	-6
Cc1nnc(SCC(=O)Nc2ccc(C(N)=O)cc2)n1-c1ccccc1	-2	-33	3	-5	2	nt
O=C(O)c1cc(O)c2c(c1)[C@@H]([C@H]1c3cc(C(=O)O)cc(O)c3C(=O)c3c(O[C@@H]4O[C@H](CO)[C@@H](O)[C@H](O)[C@H]4O)cccc31)c1cccc(OC3O[C@H](CO)[C@@H](O)[C@H](O)[C@H]3O)c1C2=O (stereo partly specified)	26	-49	32*	27	68*	13
CN(Cc1c(F)cccc1Cl)C(=O)c1ccc(NC(=O)CC2SC(N3CCCC3)=NC2=O)cc1 (stereo unspecified)	-3	?	101*	-1	0	2

Source: PubChem BioAssay (several laboratories)
